Source: PubChem (several laboratories)
Shown are actives, neighbours in structure and some others; about 4.1% of the full set was active somewhere.
ROMK primary: human ROMK K+ channel modulation, primary screen | Tet-inducible ROMK, thallium flux fluorescence; actives lie on both sides | AID 1918 | B-score at 10 µM | 2% of 130,000 active;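 active means signal ratio slope over the read window, or its plate-corrected B-score, at least 3 SD from the plate mean, either direction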;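 further: B-score of the F/F0 ratio slope over 7 to 12 s after thallium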
Target sequence (P48048 whole entry, looked up): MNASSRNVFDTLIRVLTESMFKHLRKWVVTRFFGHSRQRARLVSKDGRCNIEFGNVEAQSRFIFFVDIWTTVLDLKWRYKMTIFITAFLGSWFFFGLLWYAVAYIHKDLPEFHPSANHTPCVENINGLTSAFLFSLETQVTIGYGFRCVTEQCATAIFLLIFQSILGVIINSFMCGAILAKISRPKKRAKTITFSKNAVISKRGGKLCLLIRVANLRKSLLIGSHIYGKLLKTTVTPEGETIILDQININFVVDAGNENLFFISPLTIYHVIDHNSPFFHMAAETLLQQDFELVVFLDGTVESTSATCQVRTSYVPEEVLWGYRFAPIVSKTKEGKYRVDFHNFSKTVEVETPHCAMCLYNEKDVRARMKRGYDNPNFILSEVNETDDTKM
Redox H2O2 prof: compounds producing H2O2 with reducing agent – biochemical, NIH compound library profiling, artefact control for MLSCN library redox annotation, primary screen. DTT-dependent redox cycling H2O2, phenol red/HRP absorbance; 100% = 100 µM peroxide control, 0% = buffer. activation, % at 10 µM. 0.03% of 200,000 active;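 active means activation of at least 50% relative to the plate's high and low controls in the primary single-dose screen; inactive means activation below 50%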;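 further: compound incubated with DTT at 0.8 mM final as the reducing agent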
Dynein cargo inh: blocks dynein driven cargo transport along microtubules. 3617.4 mouse cells, GR-EGFP nuclear translocation imaging; test concentration mostly 20 µM; stimulated with dexamethasone, 1 µM; stronger effect = lower value. 0.47% of 220,000 active. z-score, hits read low;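 active means plate z-score of nuclear minus cytoplasmic receptor signal below a set negative limit, without overly bright fluorescence or cell loss, cut at about -3.5 in these data, passing the limit was not always enough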;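 further: z-score of nuclear minus cytoplasmic ring GR-EGFP intensity difference per well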
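Buffer or medium: Induction medium lacking tetracycline, stripped serum | Also added: Dexamethasone agonist, 1.0 µM final, for 30 min | Timing: 48 h induction, 1 h compound, 30 min dex at 37 °C | Detection: Formaldehyde fixation, Hoechst nuclear stain, 10x automated fluorescence imaging | Measure: Nuclear versus cytoplasmic GR-EGFP signal, averaged per well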
Cl transport mod: KCC2 (human) Cl- transport modulation; Q9H2X9; KCC2 cells, thallium flux FluoZin-2 fluorescence; B-score of Tl+ flux slope (higher = more flux/activation; lower = inhibition) at 10 µM; 2.2% of 190,000 active; AID 1456;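 active means thallium flux slope and its plate-corrected score both differing from the plate sample mean at a set confidence after two filtering rounds, in either direction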;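 further: slope of fluorescence scaled to starting intensity during 10 to 20 s after thallium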
Autophagy HCS: autophagy modulation, high-content screen; MEF GFP-LC3 puncta imaging; test concentration mostly 10 µM; calls only at 10 µM (by protocol); 0.98% of 190,000 active;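 active means percentage of spot-positive cells more than 3 SD above its plate mean, without a fluorescence outlier flag or 80% toxicity; inconclusive means no clear call, values can overlap the other calls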;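 further: spot-positive cell cutoff set from DMSO-treated cells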
KCC2 sec1: confirmation of human KCC2 transport modulators | shares compounds with Cl transport mod | HEK293-KCC2, thallium flux, FluoZin2 fluorescence; stronger effect = higher value | normalised thallium flux (F/F0 slope) at 10 µM | 15% of 3,700 active;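 active means thallium flux slope above the same plate's solvent-only control mean plus 3 SD; inconclusive means the two replicate wells disagree; inactive means no significant difference from solvent-only control wells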
KCC2 bumet counter: thallium flux despite bumetanide block in KCC2 cells, secondary assay 3 | 49% of 3,700 active | normalized thallium flux at 10 µM | shares compounds with Cl transport mod | HEK293-KCC2 + bumetanide/ouabain, thallium flux FluoZin2; stronger effect = higher value;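 active means thallium entry rate above the same plate's blocked-transporter control wells by more than 3 SD; inconclusive means the two repeat wells disagree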;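 further: raw slope of fluorescence over initial fluorescence between 10 and 20 s after thallium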
KCC2 secondary2: KCC2 (human) modulation, second secondary assay. shares compounds with Cl transport mod. HEK293-KCC2, thallium flux FluoZin2 fluorescence; actives lie on both sides; F/F0 rise rate, 10–20 s post-thallium. normalized thallium flux at 10 µM. 23% of 3,700 active. AID 1715;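 active means thallium flux slope more than 3 SD above or below the plate's solvent-only control mean, mostly below; inconclusive means the two repeat wells disagreed; inactive means no significant shift from solvent-only controls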;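 further: raw slope with 0.1% DMSO as baseline and bumetanide as block control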
HEK counter1: acts in parental HEK cells, KCC2 counter-screen | thallium flux rate (normalised fluorescence) at 10 µM | AID 1716 | HEK293 parental cells, thallium flux FluoZin2, ouabain; baseline-ratio fluorescence slope, 10–20 s after thallium | shares compounds with Cl transport mod | 46% of 3,700 active;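 active means thallium flux rate significantly above the same plate's solvent-only control wells, beyond their mean plus 3 SD; inconclusive means the two replicate wells gave conflicting results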
KCC2 ouabain: KCC2 (human) modulation, ouabain retest; 48% of 3,700 active; raw Tl+ flux slope (below DMSO = inhibition, above = activation) at 10 µM; HEK293-KCC2, thallium flux FluoZin2 fluorescence; bidirectional: low = inhibitor, high = activator; shares compounds with Cl transport mod;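 active means thallium flux slope beyond 3 SD from same-plate DMSO control mean in most replicates, usually higher, sometimes lower; inconclusive means repeat tests gave conflicting results; inactive means no significant difference from controls in most replicates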;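 further: slope of initial-normalized fluorescence between seconds 10 and 20 after thallium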
HEK293 Tl flux2: counter-screen for KCC2 modulators: effect in parental HEK293 cells; shares compounds with Cl transport mod; thallium flux FluoZin-2 fluorescence slope; 33% of 3,700 active; thallium flux slope at 10 µM;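 active means thallium flux slope above the same plate's solvent-control mean plus 3 SD in both duplicate wells; inconclusive means duplicate wells that disagreed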;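 further: run without ouabain in cells lacking the KCC2 cotransporter; slope of fluorescence scaled to its starting value between 10 and 20 s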
Active calls of the source: *; i = inactive; ? = inconclusive; / = no result shown.

SMILES	ROMK primary	Redox H2O2 prof	Dynein cargo inh	Cl transport mod	Autophagy HCS	KCC2 sec1	KCC2 bumet counter	KCC2 secondary2	HEK counter1	KCC2 ouabain	HEK293 Tl flux2
O=C(Cn1[nH]c(=O)c2ccccc2c1=O)NC1CCN(Cc2ccccc2)CC1	/	2	-0.33	-4.3*	i	0.018	0.0038	0.029	0.0076	0.017	0.011
Cc1ccc(NC(=O)c2cc(NC(=O)c3ccco3)ccc2N2CCOCC2)cc1	0.041	2	0.028	0.32	i	/	/	/	/	/	/
O=C(CN1CCC(NC(=O)c2cccc(F)c2)CC1)NCc1ccccc1F	-0.63	0	0.17	/	i	0.0089	0.0068	0.031	0.0073	0.033	0.01
S=c1nc(-c2csc3c2CCCC3)[nH][nH]1	-0.51	0	-0.099	4.2*	i	0.016	0.016*	0.031	0.015*	0.022*	0.017*
COc1ccc(OC)c(NC(=O)C(=O)NNC(=O)c2cccs2)c1	/	0	-0.55	9.9*	i	0.015*	0.063*	0.034	0.022*	0.04*	0.015*
Cc1cccc(Nc2nnc(SCC(=O)Nc3ncc(C(F)(F)F)cc3Cl)s2)c1C	/	1	-0.17	-3.6*	i	0.0059	0.0052	0.024*	0.0067	?	0.01
CCCn1c(NC(=S)Nc2ccccc2)nc2ccccc21	0.27	0	3.2	28*	i	?	0.018*	0.03	0.0092*	0.038*	0.0094
CC(C)c1onc(C(=O)NCCc2ccccc2)c1[N+](=O)[O-]	-0.032	0	1.2	-5.2*	i	0.0053	0.005	0.025*	0.0078	?	0.01
O=C(NC1CCCCCC1)c1ccc[nH]c1=S	0.3	0	-0.51	12*	i	0.013*	0.039*	0.029	0.016*	0.038*	0.011*
COc1cc(OC)c(NC(=O)C(=O)CC(=O)c2ccc(C)cc2C)cc1Cl	-0.47	-1	2.8	16*	i	0.01	0.046*	0.031	0.019*	0.027	0.012*
COCCNC(=O)C(C(=O)c1ccc(F)cc1)n1cc(C)ccc1=O (stereo unspecified)	-0.75	0	-0.14	0.87	i	/	/	/	/	/	/
O=C1/C(=C/c2ccc(O)c([N+](=O)[O-])c2)SC(=S)N1Cc1ccccc1	-1.7	1	0.27	-0.34	i	/	/	/	/	/	/
O=C(Nc1cc(C(F)(F)F)cc(C(F)(F)F)c1)Nc1cnn(-c2ccc([N+](=O)[O-])cc2)c1C(F)(F)F	/	/	0.25	0.6	/	/	/	/	/	/	/
COc1ccc(N2CCN(S(=O)(=O)c3cnc[nH]3)CC2)cc1	/	/	0.33	0.011	/	/	/	/	/	/	/
C[C@@H]1CC[C@H]2C(=O)N3[C@@H](CC[C@@H](C)[C@@H]3c3ccc(Br)cc3)C(=O)N2[C@H]1c1ccc(Br)cc1	0.054	2	0.12	5.3*	i	0.0069	0.0053	0.028	0.0078	0.018	0.011
CCOC(=O)c1ccc2c(c1)[nH]c(=S)n2CC	0.025	-1	0.45	4*	i	0.0057	0.019*	0.033	0.013*	?	0.016*
N#CC1=C(N)C(C#N)(C#N)C(c2cccnc2)C2CN(C(=O)OCc3ccccc3)CC=C12 (stereo unspecified)	/	0	-0.15	0.18	i	/	/	/	/	/	/
CCOc1ccc(C(=O)Nc2ccc(NC(=O)c3ccco3)c(Cl)c2)cc1Br	/	-1	-0.46	0.12	i	/	/	/	/	/	/
C/C(=N\NC(=O)c1ccc(O)cc1)c1cc2ccccc2o1	0.32	-1	-1	-2.5	i	/	/	/	/	/	/
O=C(COc1ccc(Cl)cc1Cl)NNC(=S)NC(=O)c1ccco1	1.7	/	-0.25	70*	/	0.03*	0.12*	0.036	?	0.076*	0.03*
CC(=O)C1CCC2C3CCC4=CC(=O)CC[C@]4(C)[C@@]3(F)C(O)C[C@]12C (stereo partly specified)	/	/	-0.95	1.3	/	/	/	/	/	/	/
c1ccc(OCc2nn3c(C4CCCCC4)nnc3s2)cc1	-1.5	0	0.053	-3.6*	i	0.014	0.0035	0.024*	?	0.013*	0.0093
CCOC(=O)N/N=C(/C)c1ccc(N2C(=O)C3CCCCC3C2=O)cc1 (stereo unspecified)	/	-1	-0.13	0.081	i	/	/	/	/	/	/
c1ccc(-c2nnc(-c3ccco3)n2-c2ccccc2)cc1	/	0	-0.78	-0.19	i	/	/	/	/	/	/
Cc1ccc(C2=Nc3ccccc3N(C(=O)c3ccccc3)C(C)C2)cc1 (stereo unspecified)	0.2	0	-0.11	-0.99	i	/	/	/	/	/	/
SMILES	ROMK primary	Redox H2O2 prof	Dynein cargo inh	Cl transport mod	Autophagy HCS	KCC2 sec1	KCC2 bumet counter	KCC2 secondary2	HEK counter1	KCC2 ouabain	HEK293 Tl flux2
CCc1ccc(NC(=O)c2c(Cl)nc(C)c(Cl)c2C)cc1	0.28	0	0.048	-4.2*	i	0.0054	0.0053	0.025*	?	0.016*	0.012
COc1ccccc1C1CCN(c2ccc([N+](=O)[O-])c(OC)c2)CC1	/	/	-1.3	-1.3	/	/	/	/	/	/	/
Cc1cccc(OCCSc2nc3c([nH]2)c(=N)ncn3Cc2ccccc2)c1	/	3	/	-0.027	i	/	/	/	/	/	/
O=c1cc(-c2ccccc2)[nH]c2ccc(F)cc12	2.9	0	0.095	0.66	i	/	/	/	/	/	/
CC(=O)Nc1ccc(S(=O)(=O)Nc2c(C)n(C)n(-c3ccccc3)c2=O)cc1	1.1	1	-1	0.43	i	/	/	/	/	/	/
O=C(Nc1ccc2[nH]ccc2c1)c1ccccc1	-0.48	/	0.097	1.2	/	/	/	/	/	/	/
O=C(NC(=S)NNC(=O)c1cccs1)c1ccco1	0.44	2	1.2	3.6*	i	0.018*	0.029*	0.038	0.019*	0.036*	0.013*
Cc1cc(=O)[nH]c(SCC(=O)Nc2nnc(SCc3ccccc3)s2)n1	0.93	-1	-2	-4.8*	i	0.0051	0.0046	0.025*	0.0048*	0.015*	0.0083*
COc1ccc(-n2c(SCc3ccc([N+](=O)[O-])cc3)nnc2-c2ccc(C)cc2)cc1	/	1	0.6	-0.95	i	/	/	/	/	/	/
O=C(O)Cc1sc(Nc2ccccc2)nc1-c1ccc(Cl)cc1	0.87	0	1.9	-6.7*	i	0.0083	0.01*	0.033	0.0075	?	0.011
CN(C)S(=O)(=O)c1ccc(NC(=S)NC(=O)c2cccs2)cc1	0.12	1	-0.19	4*	i	0.0094	0.016*	0.029	0.0084*	?	0.0097
